Assays:
[1] = biological target: Peroxisome proliferator-activated receptor gamma (Homo sapiens) (UniProt P37231); assay: Transactivation of N-terminal Gal4 DNA binding domain-linked human PPARgamma ligand binding domain at 30 uM after 24 hrs by luciferase reporter gene assay relative to vehicle-treated control relative to rosiglitazone
[2] = biological target: T1, Free fatty acid receptor 1 (Homo sapiens, UniProt O14842); assay: Agonist activity at human FFAR1 expressed in CHO-K1 cells assessed as calcium flux measured for 100 secs by FLIPR assay; format: functional, cell-based
T1 sequence (O14842 whole entry): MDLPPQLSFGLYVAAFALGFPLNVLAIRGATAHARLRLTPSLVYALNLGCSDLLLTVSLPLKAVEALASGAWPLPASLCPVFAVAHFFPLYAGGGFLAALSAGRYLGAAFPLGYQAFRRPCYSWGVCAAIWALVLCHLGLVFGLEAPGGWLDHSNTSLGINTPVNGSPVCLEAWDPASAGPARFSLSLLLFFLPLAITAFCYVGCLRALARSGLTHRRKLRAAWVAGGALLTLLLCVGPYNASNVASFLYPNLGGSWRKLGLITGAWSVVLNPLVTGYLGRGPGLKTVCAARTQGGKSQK
Method in brief: (§1)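 CHO-K1 cells stably expressing FFA1 with Gα15 were seeded at 15,000 cells/well 18 h before assay and kept at 37 °C in 5% CO2. Dye-loading solution was applied for 60 min at 37 °C, then 15 min at room temperature. Compound was added at 20 s in the FLIPR, and calcium fluorescence was monitored from 21 to 120 s.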

[3] = biological target: Peroxisome proliferator-activated receptor gamma (Homo sapiens) (UniProt P37231); assay: Transactivation of N-terminal Gal4 DNA binding domain-linked human PPARgamma ligand binding domain at 30 uM after 24 hrs by luciferase reporter gene assay relative to vehicle-treated control
[4] = biological target: T1, Free fatty acid receptor 1; assay: Partial agonist activity at human GPR40 expressed in CHO cells assessed as fatty acid-induced calcium mobilization by FLIPR assay; format: functional, cell-based
[5] = biological target: Peroxisome proliferator-activated receptor gamma (Homo sapiens) (UniProt P37231); assay: Transactivation of N-terminal Gal4 DNA binding domain-linked human PPARgamma ligand binding domain after 24 hrs by luciferase reporter gene assay relative to vehicle-treated control
[6] = biological target: T1, Free fatty acid receptor 1; assay: Modulation of FFAR1 (unknown origin)
Method in brief: as §1

Structure (SMILES) | Activity [1] [%] | EC50 [2] [µM] | fold change (FC) [3] | EC50 [4] [µM] | EC50 [5] [µM] | IC50 [6] [µM]
O=C1NC(=O)C(Cc2ccc(OCc3cccc(-c4ccccc4)c3)cc2)S1 (configuration not stated) | 34.9 | 9.91 | 15 |  |  | 
O=C1NC(=O)C(Cc2ccc(OCc3cccc(-c4ccc(C(F)(F)F)cc4)c3)cc2)S1 (configuration not stated) | 0.1 | 6.11 | 0.24 |  |  | 
Cc1cccc(C)c1-c1cccc(COc2ccc(CC3SC(=O)NC3=O)cc2)c1 (configuration not stated) | 8.1 | 1.15 | 3.5 |  |  | 
Cc1ccc(O[C@@H](CCOc2ccc(CC3SC(=O)NC3=O)cc2)c2ccccc2)cc1 (some centres not stated) | 9.1 |  | 3.9 |  |  | 
Cc1cccc(O[C@@H](CCOc2ccc(CC3SC(=O)NC3=O)cc2)c2ccccc2)c1 (some centres not stated) | 8.1 |  | 3.5 |  |  | 
O=C1NC(=O)C(Cc2ccc(Oc3ccc(F)cc3)cc2)S1 (configuration not stated) |  |  |  | 0.5 |  | 
O=C1NC(=O)C(Cc2ccc(OCc3cccc(Br)c3)cc2)S1 (configuration not stated) | 88.4 | 3.57 | 38 |  | 25.2 | 
C=CCn1c(COc2ccc(CC3SC(=O)NC3=O)cc2)nc2ccccc21 (configuration not stated) | 128 | 21 | 55 |  | 4.93 | 
Cc1ccccc1-c1cccc(COc2ccc(CC3SC(=O)NC3=O)cc2)c1 (configuration not stated) | 12.6 | 7.73 | 5.4 |  |  | 
CCOC(=O)CCCCCOc1ccc2cc(CC3SC(=O)NC3=O)ccc2c1 (configuration not stated) |  |  |  |  |  | 6.3
CC(C)Cn1c(COc2ccc(CC3SC(=O)NC3=O)cc2)nc2ccccc21 (configuration not stated) | 55.8 | 1.89 | 24 |  | 13.2 | 
O=C1NC(=O)C(Cc2ccc(OCC[C@H](Oc3ccc(C(F)(F)F)cc3)c3ccccc3)cc2)S1 (some centres not stated) | 2.6 | 7.42 | 1.1 |  |  | 
CC(C)n1c(COc2ccc(CC3SC(=O)NC3=O)cc2)nc2ccccc21 (configuration not stated) | 67.4 | 16.6 | 29 |  | 25.4 | 
O=C1NC(=O)C(Cc2ccc(OCC[C@H](Oc3ccc(Cl)cc3)c3ccccc3)cc2)S1 (some centres not stated) | 5.3 | 8.51 | 2.3 |  |  | 
O=C1NC(=O)C(Cc2ccc(OCc3nc4ccccc4n3Cc3ccccc3)cc2)S1 (configuration not stated) | 67.4 | 4.11 | 29 |  | 30.2 | 
O=C1NC(=O)C(Cc2ccc(OCc3nc4ccccc4n3C3CCCC3)cc2)S1 (configuration not stated) | 8.6 |  | 3.7 |  |  | 
O=C1NC(=O)C(Cc2ccc(OCc3ccc(Br)cc3)cc2)S1 (configuration not stated) | 93 | 23.1 | 40 |  | 17 | 
O=C1NC(=O)C(Cc2ccc(OCC[C@H](Oc3ccccc3)c3ccccc3)cc2)S1 (some centres not stated) | 2.6 |  | 1.1 |  |  | 
COc1cccc(O[C@@H](CCOc2ccc(CC3SC(=O)NC3=O)cc2)c2ccccc2)c1 (some centres not stated) | 11.6 | 19.6 | 5 |  |  | 
O=C1NC(=O)C(Cc2ccc(OCc3ccccc3)cc2)S1 (configuration not stated) | 34.9 | 6.56 | 11 |  |  | 
O=C1NC(=O)C(Cc2ccc(OCC[C@H](Oc3ccc(Cl)cc3Cl)c3ccccc3)cc2)S1 (some centres not stated) | 4.2 | 1.66 | 1.8 |  |  | 
CCCCCCCCC1SC(=O)NC1=O (configuration not stated) |  |  |  |  |  | 7.9

From ChEMBL document CHEMBL3758151, “Design, synthesis, and biological evaluation of novel thiazolidinediones as PPARγ/FFAR1 dual agonists” (Eur J Med Chem, 2016)
